What all share (type): cell-based
Assay [1] addresses T1, GABA-A receptor; alpha-2/beta-3/gamma-2 (Homo sapiens, UniProt P18507+P28472+P47869).
T1 sequence (P18507 whole entry): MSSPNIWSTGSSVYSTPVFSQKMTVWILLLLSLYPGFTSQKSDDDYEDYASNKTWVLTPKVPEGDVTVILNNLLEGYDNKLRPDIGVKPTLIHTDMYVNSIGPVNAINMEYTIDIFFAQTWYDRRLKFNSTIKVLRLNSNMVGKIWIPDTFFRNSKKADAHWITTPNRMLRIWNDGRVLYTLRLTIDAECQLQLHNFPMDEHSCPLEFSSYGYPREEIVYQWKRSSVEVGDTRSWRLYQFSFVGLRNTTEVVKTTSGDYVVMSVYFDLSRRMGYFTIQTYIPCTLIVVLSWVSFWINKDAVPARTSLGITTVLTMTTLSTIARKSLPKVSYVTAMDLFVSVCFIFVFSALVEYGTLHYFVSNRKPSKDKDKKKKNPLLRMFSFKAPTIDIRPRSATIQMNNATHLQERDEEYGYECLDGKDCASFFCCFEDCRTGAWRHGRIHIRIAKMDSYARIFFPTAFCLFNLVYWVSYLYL
T1 sequence (P28472 whole entry): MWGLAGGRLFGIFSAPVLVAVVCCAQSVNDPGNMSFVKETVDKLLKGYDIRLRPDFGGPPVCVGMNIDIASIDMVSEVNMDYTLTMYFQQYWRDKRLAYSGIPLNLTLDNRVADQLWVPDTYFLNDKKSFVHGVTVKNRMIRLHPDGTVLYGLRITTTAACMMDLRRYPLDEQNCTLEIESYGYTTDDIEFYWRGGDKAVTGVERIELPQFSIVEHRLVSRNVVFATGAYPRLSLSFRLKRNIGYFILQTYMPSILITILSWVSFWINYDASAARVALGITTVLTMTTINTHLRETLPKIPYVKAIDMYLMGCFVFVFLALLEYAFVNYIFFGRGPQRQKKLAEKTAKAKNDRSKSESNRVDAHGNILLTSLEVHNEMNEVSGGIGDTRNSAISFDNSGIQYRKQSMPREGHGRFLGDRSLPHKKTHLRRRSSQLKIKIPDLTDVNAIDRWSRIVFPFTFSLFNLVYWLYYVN
T1 sequence (P47869 whole entry): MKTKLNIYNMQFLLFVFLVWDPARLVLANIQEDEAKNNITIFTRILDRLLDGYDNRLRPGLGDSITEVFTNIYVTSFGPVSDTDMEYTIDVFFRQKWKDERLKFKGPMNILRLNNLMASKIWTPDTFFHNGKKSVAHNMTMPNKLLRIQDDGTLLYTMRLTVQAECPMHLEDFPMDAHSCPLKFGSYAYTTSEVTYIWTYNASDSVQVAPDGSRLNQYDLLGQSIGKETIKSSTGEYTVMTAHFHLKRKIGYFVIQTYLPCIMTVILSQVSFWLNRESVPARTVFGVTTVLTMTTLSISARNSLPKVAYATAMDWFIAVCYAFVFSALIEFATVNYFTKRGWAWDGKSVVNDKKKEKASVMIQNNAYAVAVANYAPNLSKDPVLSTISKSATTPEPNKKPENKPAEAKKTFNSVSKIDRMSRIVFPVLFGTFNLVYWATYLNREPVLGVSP
Kind of assay: Inhibition of [3H]Ro-151788 binding to recombinant human gamma-aminobutyric acid A receptor alpha-2-beta-3-gamma-2 subtype expressed in L (tk-) cells.

Assay [2] concerns the target T2, GABA-A receptor; alpha-1/beta-3/gamma-2 (Homo sapiens, UniProt P14867+P18507+P28472).
T2 sequence (P14867 whole entry): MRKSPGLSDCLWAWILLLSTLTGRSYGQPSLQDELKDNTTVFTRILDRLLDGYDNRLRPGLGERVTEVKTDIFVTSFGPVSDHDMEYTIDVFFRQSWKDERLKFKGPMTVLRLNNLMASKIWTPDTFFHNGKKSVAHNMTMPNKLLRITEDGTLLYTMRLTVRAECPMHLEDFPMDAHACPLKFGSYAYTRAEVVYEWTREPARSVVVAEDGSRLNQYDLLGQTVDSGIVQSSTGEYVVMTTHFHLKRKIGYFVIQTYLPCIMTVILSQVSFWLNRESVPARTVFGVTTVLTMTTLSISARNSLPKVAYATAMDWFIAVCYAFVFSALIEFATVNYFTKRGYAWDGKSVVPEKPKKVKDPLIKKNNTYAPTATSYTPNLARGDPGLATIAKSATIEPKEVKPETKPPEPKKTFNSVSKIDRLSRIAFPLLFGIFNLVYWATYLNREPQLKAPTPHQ
T2 sequence (P18507 whole entry): T1 sequence (P18507 whole entry)
T2 sequence (P28472 whole entry): T1 sequence (P28472 whole entry)
Kind of assay: Inhibition of [3H]Ro-151788 binding to recombinant human gamma-aminobutyric-acid A receptor alpha-1-beta-3-gamma-2 subtype expressed in L (tk-) cells.

Assay [3] has as its target T3, GABA-A receptor; alpha-3/beta-3/gamma-2 (Homo sapiens, UniProt P18507+P28472+P34903).
T3 sequence (P18507 whole entry): T1 sequence (P18507 whole entry)
T3 sequence (P28472 whole entry): T1 sequence (P28472 whole entry)
T3 sequence (P34903 whole entry): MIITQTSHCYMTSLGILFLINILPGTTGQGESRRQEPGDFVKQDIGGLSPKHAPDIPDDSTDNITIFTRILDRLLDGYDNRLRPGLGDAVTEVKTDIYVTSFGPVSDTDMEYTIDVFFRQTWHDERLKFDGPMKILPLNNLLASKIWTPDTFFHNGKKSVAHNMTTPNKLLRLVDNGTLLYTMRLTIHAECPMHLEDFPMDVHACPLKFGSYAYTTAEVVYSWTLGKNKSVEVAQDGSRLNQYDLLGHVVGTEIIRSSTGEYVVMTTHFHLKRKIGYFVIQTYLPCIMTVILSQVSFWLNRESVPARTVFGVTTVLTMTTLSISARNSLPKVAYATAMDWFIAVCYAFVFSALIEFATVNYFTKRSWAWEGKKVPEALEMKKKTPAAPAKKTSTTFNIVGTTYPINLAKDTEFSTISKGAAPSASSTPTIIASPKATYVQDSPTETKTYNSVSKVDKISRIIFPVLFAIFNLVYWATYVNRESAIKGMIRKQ
Kind of assay: Inhibition of [3H]Ro-151788 binding to recombinant human gamma-aminobutyric-acid A receptor alpha-3-beta-3-gamma-2 subtype expressed in L (tk-) cells.

Assay [4] addresses T4, GABA-A receptor; alpha-5/beta-3/gamma-2 (Homo sapiens, UniProt P18507+P28472+P31644).
T4 sequence (P18507 whole entry): T1 sequence (P18507 whole entry)
T4 sequence (P28472 whole entry): T1 sequence (P28472 whole entry)
T4 sequence (P31644 whole entry): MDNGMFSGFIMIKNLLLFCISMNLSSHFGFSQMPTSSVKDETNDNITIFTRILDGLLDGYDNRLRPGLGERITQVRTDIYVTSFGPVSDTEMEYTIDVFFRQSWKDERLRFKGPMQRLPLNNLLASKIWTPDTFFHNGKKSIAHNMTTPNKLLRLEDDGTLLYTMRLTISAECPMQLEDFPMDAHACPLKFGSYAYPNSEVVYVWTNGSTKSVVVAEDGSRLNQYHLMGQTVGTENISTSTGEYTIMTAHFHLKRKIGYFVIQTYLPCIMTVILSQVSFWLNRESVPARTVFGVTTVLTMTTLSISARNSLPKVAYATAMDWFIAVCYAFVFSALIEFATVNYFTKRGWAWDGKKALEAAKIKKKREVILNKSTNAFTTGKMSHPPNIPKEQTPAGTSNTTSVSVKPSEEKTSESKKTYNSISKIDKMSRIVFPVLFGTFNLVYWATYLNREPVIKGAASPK
The assay can be described thus: Inhibition of [3H]Ro-151788 binding to recombinant human gamma-aminobutyric-acid A receptor alpha-5-beta-3-gamma-2 subtype expressed in L (tk-) cells.

Assay [5] deals with GABA-A receptor; alpha-1/beta-3/gamma-2 (Homo sapiens) (UniProt P14867+P18507+P28472). The assay can be described thus: Efficacy was measured as modulation of the current in response to GABA at hGABA alpha-1-beta-3-gamma-2 receptor expressed in Xenopus oocytes. The conditions noted are these: Oocyte. An outline of the steps: (§1)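 Two-electrode voltage clamp on Xenopus oocytes expressing each receptor combination. […] Value is percent increase or decrease of the EC20 GABA current.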

Assay [6] addresses GABA-A receptor; alpha-2/beta-3/gamma-2 (Homo sapiens) (UniProt P18507+P28472+P47869). The assay can be described thus: Efficacy was measured as modulation of the current in response to GABA at hGABA alpha-2-beta-3-gamma-2 receptor expressed in Xenopus oocytes. The conditions noted are these: Oocyte. An outline of the steps: as §1
Assay [7] concerns the target GABA-A receptor; alpha-3/beta-3/gamma-2 (Homo sapiens) (UniProt P18507+P28472+P34903). Kind of assay: Efficacy was measured as modulation of the current in response to GABA at hGABA alpha-3-beta-3-gamma-2 receptor expressed in Xenopus oocytes. The conditions noted are these: Oocyte. An outline of the steps:
as §1

Assay [8] has as its target GABA-A receptor; alpha-5/beta-3/gamma-2 (Homo sapiens) (UniProt P18507+P28472+P31644). The assay can be described thus: Efficacy was measured as modulation of the current in response to GABA at hGABA alpha-5-beta-3-gamma-2 receptor expressed in Xenopus oocytes. The note with it: Oocyte. An outline of the steps:
as §1

Take `Cn1cnc(COc2nn3c(-c4ccccc4)nnc3c3c2C2CCC3CC2)n1`: the inhibition constant (Ki) amounted to 16 nM in assay [1], 31 nM in assay [2], 8 nM in assay [3] and 2.1 nM in assay [4]. For the same compound, the Efficacy in assay [5] worked out at 26%; in assay [6], 16%; in assay [7], 88%; in assay [8] it was 26%.

For the compound `c1ccc(-c2nnc3c4c(c(OCc5cccnn5)nn23)C2CCC4CC2)cc1`, the Ki in assay [1] was found to be 14 nM; in assay [2] it was 33 nM; in assay [3], 8.5 nM; in assay [4], 0.88 nM. In addition, the Efficacy was found to be 64% in assay [5], 35% in assay [6], 57% in assay [7] and 39% in assay [8].

Values taken from ChEMBL document CHEMBL1142695, “Discovery of functionally selective 7,8,9,10-tetrahydro-7,10-ethano-1,2,4-triazolo[3,4-a]phthalazines as GABA A receptor agonists at the alpha3 subunit” (J Med Chem, 2005).
